Measured values published in ChEMBL document CHEMBL1914456, “Design, synthesis and biological evaluation of mannosyl triazoles as FimH antagonists” (Bioorg Med Chem, 2011).
In brackets after ≈: the same amount, converted by molar mass.

Columns and labels:
[1] = Thermodynamic solubility of the compound at pH 6.5 after 24 hrs by shake flask method using LC-MS analysis; format: physicochemical; conditions: buffer, read-out: Therm_solubility
Summary of the method: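 1 mg solid shaken in 250 µL 50 mM phosphate buffer, pH 6.5: sonicated 15 min, shaken at 600 rpm and 25 °C for 2 h, then left 24 h. pH measured, then filtered by centrifugation. Filtrate diluted and quantified by LC-MS against a six-point calibration from 0.1 to 10 µg/mL.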

[2] = Permeability of the compound assessed as membrane retention at pH 5 to 7.4 after 16 hrs by PAMPA assay; format: ADME; conditions: pH 5, 16 h
Summary of the method: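 PAMPA sandwich: donor wells with compound solution, acceptor filter impregnated with GIT-0 lipid and filled with acceptor sink buffer. Incubated undisturbed for 16 h. Donor and acceptor samples quantified by UV spectroscopy and LC-MS; log Pe and membrane retention calculated from these.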

[3] = target: Type 1 fimbrin D-mannose specific adhesin (Escherichia coli K-12) (UniProt P08191); experiment: Ratio of compound IC50 to n-heptyl alpha-D-mannopyranoside IC50 for Escherichia coli recombinant C-terminal 6His-tagged FimH-CRD with a C-terminal thrombin cleavage site expressed in Escherichia coli HM125 assessed as inhibition of streptavidin-horseradish peroxidase conjugated TM-PAA polymer binding after 3 hrs by spectrophotometry
Summary of the method: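 FimH-CRD-Th-6His from E. coli HM125, purified on Ni-NTA, coated at 10 µg/mL in assay buffer (20 mM HEPES, 150 mM NaCl, 1 mM CaCl2, pH 7.4) overnight at 4 °C. Wells blocked with 3% BSA for 2 h at 4 °C. Four-fold serial dilutions of compound in buffer with 5% DMSO were added with streptavidin-peroxidase-coupled TM-PAA polymer (0.5 µg/mL). Plates were incubated 3 h at 25 °C, 350 rpm. ABTS was developed 4 min, stopped with 2% oxalic acid, and read at 415 nm. Each compound was run in duplicate and repeated at least twice. IC50 is the concentration that halves maximal specific TM-PAA binding. rIC50 is compound IC50 divided by the IC50 of n-heptyl α-D-mannopyranoside run on the same plate.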

[4] = Octanol-phosphate buffer distribution coefficient, log D of the compound at pH 7.4 after 2 hrs by shake flask method using LC-MS analysis; format: physicochemical
Summary of the method: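 Miniaturized shake flask. Phosphate buffer (0.1 M, pH 7.4) and 1-octanol mutually saturated. Analyte at 1 µM in buffer, overlaid with octanol at two volume ratios chosen by ALOGPS-predicted logP, three determinations per ratio.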

[5] = target: Type 1 fimbrin D-mannose specific adhesin (Escherichia coli K-12, UniProt P08191); experiment: Antagonist activity at Escherichia coli recombinant C-terminal 6His-tagged FimH-CRD with a C-terminal thrombin cleavage site expressed in Escherichia coli HM125 assessed as inhibition of streptavidin-horseradish peroxidase conjugated TM-PAA polymer binding after 3 hrs by spectrophotometry
Summary of the method: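 Plates coated overnight at 4 °C with 10 µg/mL FimH-CRD-Th-6His in 20 mM HEPES, 150 mM NaCl, 1 mM CaCl2, pH 7.4, then blocked with 3% BSA for 2 h at 4 °C. Fourfold serial dilutions in buffer with 5% DMSO plus 0.5 µg/mL streptavidin-peroxidase TM-PAA polymer, 3 h at 25 °C. ABTS for 4 min, stopped with oxalic acid, OD 415 nm. Duplicates, repeated at least twice; n-heptyl α-D-mannoside on each plate; IC50 from curve fit.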

Escherichia coli = experiment: Ratio of compound IC50 to n-heptyl alpha-D-mannopyranoside IC50 for Escherichia coli […] FimH assessed as disaggregation of microorganism from guinea pig erythrocytes measured for 1400 secs by aggregometry
[6] = Antagonist activity at Escherichia coli […] FimH assessed as disaggregation of microorganism from guinea pig erythrocytes measured for 1400 secs by aggregometry; format: functional
Summary of the method: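 E. coli UTI89 and guinea pig erythrocytes (separated on Histopaque), each adjusted to OD600 of 4 (1.9 × 10⁸ CFU/mL and 2.2 × 10⁶ cells/mL). Aggregation read as optical density at 740 nm, 37 °C, stirring at 1000 rpm. Instrument calibrated with protein-poor plasma in PBS as 100% and protein-rich plasma with erythrocytes as 0%. Triplicates; IC50 from area under the disaggregation curve.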

Type 1 fimbrin D-mannose specific adhesin, sequence (P08191 whole entry): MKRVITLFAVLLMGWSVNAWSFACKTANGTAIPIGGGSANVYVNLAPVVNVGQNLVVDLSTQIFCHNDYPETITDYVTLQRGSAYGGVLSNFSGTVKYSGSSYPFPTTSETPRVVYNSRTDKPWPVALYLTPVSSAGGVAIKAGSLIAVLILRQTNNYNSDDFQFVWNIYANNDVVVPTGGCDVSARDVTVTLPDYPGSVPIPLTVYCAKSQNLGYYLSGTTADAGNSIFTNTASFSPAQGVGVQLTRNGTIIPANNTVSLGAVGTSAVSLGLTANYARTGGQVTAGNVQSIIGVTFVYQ
Type 1 fimbrin D-mannose specific adhesin (Escherichia coli K-12), sequence (P08191 whole entry): as above

| solubility thermodynamic at 24 h [1] [µg/mL] | R% [2] | Ratio IC50 [3] | logD at 2 h [4] | IC50 [5] [nM] | Ratio IC50 (Escherichia coli) | IC50 ([6]; read-out: IC50) [nM] | IC50 [6] | SMILES |
| --- | --- | --- | --- | --- | --- | --- | --- | --- |
| > 3000 | 9.8% | 2.1 | 0.07 | 135 |  |  |  | OC[C@H]1O[C@H](OCc2cn(C34CC5CC(CC(C5)C3)C4)nn2)[C@@H](O)[C@@H](O)[C@@H]1O |
| > 3000 |  | 2.6 |  | 169 |  |  |  | O=C([O-])c1cncc(-n2cc(CO[C@H]3O[C@H](CO)[C@@H](O)[C@H](O)[C@@H]3O)nn2)c1.[Na+] |
| > 3000 | 11.8% | 3.5 | < -1 | 229 |  |  |  | COc1cccc(Cn2cc(CCO[C@H]3O[C@H](CO)[C@@H](O)[C@H](O)[C@@H]3O)nn2)c1 |
| > 3000 | 4% | 3 | -0.21 | 196 | 2.8 | 216000 |  | OC[C@H]1O[C@H](OCCc2cn(-c3ccc(F)cc3)nn2)[C@@H](O)[C@@H](O)[C@@H]1O |
| > 3000 | 2.9% | 1.7 | -0.3 | 112 |  |  |  | O=[N+]([O-])c1ccc(-n2cc(CCO[C@H]3O[C@H](CO)[C@@H](O)[C@H](O)[C@@H]3O)nn2)cc1 |
| > 3000 | 5.5% | 7.5 | -0.18 | 493 |  |  |  | OC[C@H]1O[C@H](n2cc(COc3ccccc3)nn2)[C@@H](O)[C@@H](O)[C@@H]1O |
| > 3000 | 5.4% | 5.3 | 0.18 | 348 |  |  |  | OC[C@H]1O[C@H](OCc2cn(-c3cccc(F)c3)nn2)[C@@H](O)[C@@H](O)[C@@H]1O |
| > 3000 |  | 4.5 |  | 296 |  |  |  | O=C([O-])c1cccc(-n2cc(CO[C@H]3O[C@H](CO)[C@@H](O)[C@H](O)[C@@H]3O)nn2)c1.[Na+] |
| > 3000 | 7.8% | 8.5 | -0.36 | 560 |  |  |  | OC[C@H]1O[C@H](Cn2cc(-c3ccccc3)nn2)[C@@H](O)[C@@H](O)[C@@H]1O |
| > 3000 | 4% | 6.9 | -0.38 | 452 |  |  |  | COc1cccc(Cn2cc(CO[C@H]3O[C@H](CO)[C@@H](O)[C@H](O)[C@@H]3O)nn2)c1 |
| 445 (≈ 1.38 mM) | 11.5% | 3.8 | 0.91 | 248 | 3.7 | 289000 |  | Cc1ccc(-c2cn([C@H]3O[C@H](CO)[C@@H](O)[C@H](O)[C@@H]3O)nn2)cc1 |
|  | impermeable | 5 | -0.83 | 327 |  |  |  | OC[C@H]1O[C@H](Cn2cc(COc3ccccc3)nn2)[C@@H](O)[C@@H](O)[C@@H]1O |
| 1380 (≈ 4.47 mM) | 10.3% | 3.3 | -1.04 | 216 |  |  |  | OC[C@H]1O[C@H](n2cc(-c3cccnc3)nn2)[C@@H](O)[C@@H](O)[C@@H]1O |
| 525 (≈ 1.35 mM) | impermeable | 3 | 1.07 | 194 |  |  | Not Active | OC[C@H]1O[C@H](Cn2cc(-c3ccc(C(F)(F)F)cc3)nn2)[C@@H](O)[C@@H](O)[C@@H]1O |
| 2600 (≈ 7.08 mM) | 7.9% | 2.5 | -0.05 | 161 |  |  |  | COc1ccc(-n2cc(CO[C@H]3O[C@H](CO)[C@@H](O)[C@H](O)[C@@H]3O)nn2)cc1 |
| > 3000 | 4.3% | 2.3 | < -1.5 | 153 | 3.6 | 277000 |  | OC[C@H]1O[C@H](OCCc2cn(-c3ccncc3)nn2)[C@@H](O)[C@@H](O)[C@@H]1O |

| solubility thermodynamic at 24 h [1] [µg/mL] | R% [2] | Ratio IC50 [3] | logD at 2 h [4] | IC50 [5] [nM] | Ratio IC50 (Escherichia coli) | IC50 ([6]; read-out: IC50) [nM] | IC50 [6] | SMILES |
| --- | --- | --- | --- | --- | --- | --- | --- | --- |
| 2600 (≈ 6.8 mM) | 4.9% | 6.1 | -0.16 |  |  |  |  | O=[N+]([O-])c1ccc(-n2cc(CO[C@H]3O[C@H](CO)[C@@H](O)[C@H](O)[C@@H]3O)nn2)cc1 |
| 1490 (≈ 4.44 mM) | 6.3% | 8.6 | 0.23 | 565 |  |  |  | Cc1ccc(-c2cn(C[C@H]3O[C@H](CO)[C@@H](O)[C@H](O)[C@@H]3O)nn2)cc1 |
| > 3000 | 3% | 10.2 | -0.33 | 667 |  |  |  | OC[C@H]1O[C@H](OCc2cn(Cc3ccccc3)nn2)[C@@H](O)[C@@H](O)[C@@H]1O |
| > 3000 | 4.6% | 11.9 | -0.15 | 778 |  |  |  | OC[C@H]1O[C@H](OCc2cn(-c3ccc(F)cc3)nn2)[C@@H](O)[C@@H](O)[C@@H]1O |
| > 2000 | 4% | 6.4 | 0.2 | 420 | 3.9 | 299000 |  | Nc1ccc(-n2cc(CO[C@H]3O[C@H](CO)[C@@H](O)[C@H](O)[C@@H]3O)nn2)cc1 |
| > 3000 |  | 3.2 |  | 207 |  |  |  | O=C([O-])c1ccc(-n2cc(CO[C@H]3O[C@H](CO)[C@@H](O)[C@H](O)[C@@H]3O)nn2)cc1.[Na+] |
| > 3000 | 6.4% | 3.8 | 0.21 |  |  |  |  | OC[C@H]1O[C@H](n2cc(-c3ccccc3)nn2)[C@@H](O)[C@@H](O)[C@@H]1O |
| > 3000 | 3.1% | 7.8 | -0.4 | 511 |  |  |  | COc1ccc(Cn2cc(CO[C@H]3O[C@H](CO)[C@@H](O)[C@H](O)[C@@H]3O)nn2)cc1 |
| 705 (≈ 2.06 mM) | 13.2% | 5.1 | 1.22 | 331 |  |  |  | OC[C@H]1O[C@H](n2cc(-c3cccc(Cl)c3)nn2)[C@@H](O)[C@@H](O)[C@@H]1O |
| 1880 (≈ 5.82 mM) | impermeable | 5.1 | < -1.5 | 333 |  |  | Not Active | OC[C@H]1O[C@H](Cn2cc(-c3cccnc3)nn2)[C@@H](O)[C@@H](O)[C@@H]1O |
| 159 (≈ 0.424 mM) | 17.2% | 2.2 | 1.45 | 144 | 3.2 | 249000 |  | OC[C@H]1O[C@H](n2cc(-c3ccc(C(F)(F)F)cc3)nn2)[C@@H](O)[C@@H](O)[C@@H]1O |
| > 3000 | 21% |  | 1.65 | 65.6 | 1 |  |  | CCCCCCCO[C@H]1O[C@H](CO)[C@@H](O)[C@H](O)[C@@H]1O |
| > 3000 | 9.2% | 1.1 | 0.24 | 70 |  |  | Not Active | OC[C@H]1O[C@H](OCc2cn(-c3ccncc3)nn2)[C@@H](O)[C@@H](O)[C@@H]1O |
| > 3000 | impermeable | 9.7 | 0.68 | 639 |  |  |  | OC[C@H]1O[C@H](Cn2cc(-c3cccc(Cl)c3)nn2)[C@@H](O)[C@@H](O)[C@@H]1O |
|  |  | 29 |  | 1900 |  |  |  | CO[C@H]1O[C@H](CO)[C@@H](O)[C@H](O)[C@@H]1O |
